The values that follow come from ChEMBL document CHEMBL3992505, “Optimization of substituted imidazobenzodiazepines as novel asthma treatments” (Eur J Med Chem, 2017).

Activity calls are given as the source filed them. No cut-off for these calls is given here. A value given as a limit tells only on which side of the number the result lay.

Data set [1] in a line: Cytotoxicity in human BEAS2B cells after 48 hrs by Cell-titer Glo reagent based assay. On the set-up: species or system BEAS-2B. The note with it: read-out: LD50. The gist of the method: (§1)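 Cells (HEK293, HepG2 or BEAS2B) exposed to compounds at a range of concentrations for 48 h; viability read by Cell-Titer Glo luminescence. Normalized to DMSO (negative) and 3-dibutylamino-1-(4-hexyl-phenyl)-propan-1-one at 150 μM final in DMSO (positive).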

For data set [2], the target named is T1, GABA-A receptor; alpha-1/beta-3/gamma-2 (Homo sapiens, UniProt P14867+P18507+P28472).
T1 sequence (P14867 whole entry): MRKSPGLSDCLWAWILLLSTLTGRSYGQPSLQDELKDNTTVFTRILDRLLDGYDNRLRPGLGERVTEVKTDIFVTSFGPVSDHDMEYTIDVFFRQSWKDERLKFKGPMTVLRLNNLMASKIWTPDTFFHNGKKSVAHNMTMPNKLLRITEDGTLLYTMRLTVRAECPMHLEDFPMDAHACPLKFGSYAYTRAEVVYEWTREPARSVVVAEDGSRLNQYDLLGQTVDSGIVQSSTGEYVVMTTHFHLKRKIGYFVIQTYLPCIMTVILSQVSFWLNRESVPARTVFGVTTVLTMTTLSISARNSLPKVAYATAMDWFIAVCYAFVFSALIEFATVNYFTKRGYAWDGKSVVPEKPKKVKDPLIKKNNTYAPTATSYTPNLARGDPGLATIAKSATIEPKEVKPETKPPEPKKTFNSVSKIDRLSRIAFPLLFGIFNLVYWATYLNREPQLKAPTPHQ
T1 sequence (P18507 whole entry): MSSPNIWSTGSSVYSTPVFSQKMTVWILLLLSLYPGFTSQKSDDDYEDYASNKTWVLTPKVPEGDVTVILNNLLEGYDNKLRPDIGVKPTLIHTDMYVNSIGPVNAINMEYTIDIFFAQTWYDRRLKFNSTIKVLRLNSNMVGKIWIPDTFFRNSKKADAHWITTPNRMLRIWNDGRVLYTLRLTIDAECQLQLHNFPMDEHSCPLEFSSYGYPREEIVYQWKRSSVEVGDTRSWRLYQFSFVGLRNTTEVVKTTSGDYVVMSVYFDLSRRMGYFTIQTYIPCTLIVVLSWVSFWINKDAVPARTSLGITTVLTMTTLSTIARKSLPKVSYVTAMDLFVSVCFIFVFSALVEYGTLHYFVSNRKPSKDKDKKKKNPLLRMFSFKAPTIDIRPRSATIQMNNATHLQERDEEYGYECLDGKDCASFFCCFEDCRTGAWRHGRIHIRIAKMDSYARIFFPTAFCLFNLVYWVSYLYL
T1 sequence (P28472 whole entry): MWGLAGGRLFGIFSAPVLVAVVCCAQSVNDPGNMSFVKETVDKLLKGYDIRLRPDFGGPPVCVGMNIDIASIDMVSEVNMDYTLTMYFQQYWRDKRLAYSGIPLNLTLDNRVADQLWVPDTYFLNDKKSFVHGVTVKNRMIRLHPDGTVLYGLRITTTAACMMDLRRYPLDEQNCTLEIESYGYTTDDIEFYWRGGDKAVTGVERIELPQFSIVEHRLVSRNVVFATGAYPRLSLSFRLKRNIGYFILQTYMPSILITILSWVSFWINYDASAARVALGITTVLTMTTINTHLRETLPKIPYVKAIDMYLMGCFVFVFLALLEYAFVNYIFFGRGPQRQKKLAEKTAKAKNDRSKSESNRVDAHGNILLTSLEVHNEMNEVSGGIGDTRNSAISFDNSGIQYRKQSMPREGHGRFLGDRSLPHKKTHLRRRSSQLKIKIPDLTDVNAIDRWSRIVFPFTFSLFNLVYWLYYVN
The experiment in a line: Activity at GABAA alpha1beta3gamma2 receptor (unknown origin) expressed in HEK293T cells assessed as potentiation of GABA-mediated increase in channel current under holding potential at -80 mV at 1 uM by patch clamp assay. It counts as cell-based. (In general: Patch clamp records ionic current or voltage across a cell membrane.)

Data set [3] can be described thus: Cytotoxicity in human HepG2 cells after 48 hrs by Cell-titer Glo reagent based assay. The settings on record: read-out: LD50. The gist of the method: as §1
Data set [4] has as its system Blood. The experiment in a line: Elimination rate constant in mouse blood assessed as (S)-7-Methoxy-N-methyl-9-oxo-11,12,13,13a-tetrahydro-9H-benzo[e]imidazo[5,1-c]pyrrolo[1,2-a][1,4]diazepine-1-carboxamide at 5 mg/kg, ip by LC/MS/MS analysis. It counts as ADME, organism-based. The settings on record: in vivo.
The nature of data set [5]: Half life in human liver microsomes at 10 uM by LC-MS/MS analysis. It counts as ADME, microsome.
A short description of data set [6]: Half life in mouse lung at 5 mg/kg, ip by LC/MS/MS analysis. It counts as ADME, organism-based.
The test system of data set [7] is Blood. The experiment in a line: AUC (0 to t) in mouse blood assessed as (S)-7-Methoxy-N-methyl-9-oxo-11,12,13,13a-tetrahydro-9H-benzo[e]imidazo[5,1-c]pyrrolo[1,2-a][1,4]diazepine-1-carboxamide at 5 mg/kg, ip by LC/MS/MS analysis. It is filed as ADME, organism-based. The settings on record: in vivo.
The species entered for the next data set is Cavia porcellus. The experiment in a line: Inhibition of substance P-induced smooth muscle contractile force in guinea pig tracheal rings at 16 uM after 1 hr. It counts as functional.
The subject of another data set is Lung. As to the kind of experiment: AUC (0 to t) in mouse lung at 5 mg/kg, ip by LC/MS/MS analysis. The settings on record: in vivo. It is filed as ADME, organism-based.
Data set [8] can be described thus: Half life in mouse brain at 5 mg/kg, ip by LC/MS/MS analysis. It is filed as ADME, organism-based.
Data set [9] deals with Brain. As to the kind of experiment: AUC (0 to t) in mouse brain at 5 mg/kg, ip by LC/MS/MS analysis. It is filed as ADME, organism-based. The settings on record: in vivo.
Data set [10] is described as follows: Cmax in mouse blood at 5 mg/kg, ip by LC/MS/MS analysis. It counts as ADME, organism-based. Set-up: dose 5 mg/kg, route intraperitoneal.
Data set [11] has as its system Liver. The experiment in a line: Metabolic stability in human liver microsomes assessed as compound remaining at 10 uM after 1 hr by LC-MS/MS analysis. It is filed as ADME, microsome. The gist of the method: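 Compound stability was measured in human or mouse liver microsomes as percent remaining after 1 h. Data came from two independent experiments, each run in triplicate.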
In general terms: Liver microsomes are a subcellular fraction often used to study metabolism.

For data set [12], the system named is Blood. As to the kind of experiment: Half life in mouse blood assessed as (S)-7-Methoxy-N-methyl-9-oxo-11,12,13,13a-tetrahydro-9H-benzo[e]imidazo[5,1-c]pyrrolo[1,2-a][1,4]diazepine-1-carboxamide at 5 mg/kg, ip by LC/MS/MS analysis. It counts as ADME, organism-based. The settings on record: in vivo.
The nature of data set [13]: Cmax in mouse lung at 5 mg/kg, ip by LC/MS/MS analysis. It counts as ADME, organism-based. On the set-up: dose 5 mg/kg, route intraperitoneal.
The subject of data set [14] is Liver. The experiment in a line: Half life in mouse liver microsomes at 10 uM by LC-MS/MS analysis. It is filed as ADME, microsome. The settings on record: microsomes, 10 µM.
The subject of data set [15] is Blood. As to the kind of experiment: Half life in mouse blood at 5 mg/kg, ip by LC/MS/MS analysis. It counts as ADME, organism-based. The settings on record: in vivo.
Data set [16] has as its system Brain. The experiment in a line: Cmax in mouse brain at 5 mg/kg, ip by LC/MS/MS analysis. It counts as ADME, organism-based. Set-up: dose 5 mg/kg, route intraperitoneal. The settings on record: in vivo.
The nature of data set [17]: Elimination rate constant in mouse blood at 5 mg/kg, ip by LC/MS/MS analysis. It is filed as ADME, organism-based.
Data set [18] relates to Blood. As to the kind of experiment: Drug metabolism in mouse blood assessed as (S)-7-Methoxy-N-methyl-9-oxo-11,12,13,13a-tetrahydro-9H-benzo[e]imidazo[5,1-c]pyrrolo[1,2-a][1,4]diazepine-1-carboxamide formation at 5 mg/kg, ip after 3 mins by LC/MS/MS analysis. It counts as ADME, organism-based. The settings on record: in vivo, 0.05 h.
A short description of data set [19]: Tmax in mouse brain at 5 mg/kg, ip by LC/MS/MS analysis. It is filed as ADME, organism-based.

For the molecule `COc1ccc2c(c1)C(=O)N1CCC[C@H]1c1c(C(=O)N(C)C)ncn1-2`, the CC50 at 48 h in [1] and in data set [3] was > 400 µM throughout. For the same molecule, the Activity in [2] fell in the range of 161 to 179%. Further, the Kel in the data set with Blood [4] was 0.028 min⁻¹. In addition, the half-life (usually the time in which the quantity being followed falls by half) at 10 µM in data set [5] is 705 min. Also, the half-life in [6] is 11.7 min; in [8], 10.3 min. Moreover, the AUCt was found to be 64675 ng·min/mL with Blood [7], 764 ng·min/g with Lung and 2701 ng·min/g in the data set on Brain [9]. The inhibition entry in the data set listed under Cavia porcellus was “Active”. In addition, the Cmax (in general, the highest concentration seen after dosing) in data set [10] was 691 ng/mL; in [13], 30 ng/g; in the data set on Brain [16], 123 ng/g. Further, the Stability with Liver [11] amounted to 92.4%. The figures for the t1/2 in the data set on Blood [12], in the data set on Liver [14] and in the data set with Blood [15] were 24.3 min, 63.3 min and 8.8 min, respectively. In addition, the k el in [17] was 0.0013 s⁻¹. In the data set on Blood [18], the Drug metabolism entry was “Metabolite_Detected”. Besides, the Tmax (usually the time at which the peak concentration occurs) in data set [19] is 10 min.
